Measurements of several laboratories.
Lines come from different studies, so protocols differ.
Target: 5'-AMP-activated protein kinase catalytic subunit alpha-1 (PRKAA1, Homo sapiens, UniProt Q13131)

C=CC(=O)Nc1cc(Nc2nccc(Nc3cc(Cl)c(F)cc3C(C)(C)O)n2)c(OC)cc1N1CC[C@@H](N(C)C)C1 gave an inhibition of -6% (enzyme activity; inhibitor; 1 µM).
For Cc1ncc([N+](=O)[O-])n1C(=NO)c1ccccc1C(F)(F)F, the inhibition was 7.33% (enzyme activity; inhibitor; 10 µM).
With COc1cccc2c(NCc3ccccc3)nc(-n3c(N)nc4ccccc43)nc12 the inhibition was 8.3% (target engagement in cells; inhibitor; chemoproteomics; 20 mM).
With O=C(Nc1cccnn1)N1CC(C/C=C/c2cncc(Oc3ccc(C(F)(F)F)cn3)n2)C1 the remaining binding was 100% (cell-free assay; competition with immobilised ligand; 1 µM).
With CC(C)(C)c1nc(-c2cccc(NS(=O)(=O)c3c(F)cccc3F)c2F)c(-c2ccnc(N)n2)s1 the remaining activity was 49% (enzyme activity; inhibitor; radiometric; 1 µM).
For CN1CC(Oc2cnc(C#N)cc2-c2ccn3nc(NC(=O)C4CC4)cc3c2)C1, the inhibition was 5% (enzyme activity; inhibitor; 1 µM).
The remaining activity of Cc1ccc(C(=O)Nc2ccc(CN3CCN(C)CC3)c(C(F)(F)F)c2)cc1C#Cc1cnc2cccnn12 is reported as 73% (enzyme activity; 23.5 nM).
FC(F)(F)Oc1cccc(-c2cnc3ccc(-c4ccncc4)nn23)c1 has an activity vs control of 81% (enzyme activity; inhibitor; radiometric; 1 µM).
The remaining activity of CC(C)(C)c1nc2c(s1)c1nc(N)ncc1c1ccc(NS(=O)(=O)c3c(F)cccc3F)c(F)c12 is reported as 81% (enzyme activity; inhibitor; radiometric; 1 µM).
With CCCCNc1ncc2c(-c3ccc(F)cc3)nn(C[C@H]3CC[C@H](N)CC3)c2n1 the inhibition was 22.8% (target engagement in cells; inhibitor; chemoproteomics; 20 mM).
For CCc1ccccc1C(=O)Nc1n[nH]c2c(C)c(F)c(C3C(C#N)=C(C)N(C)C(C)=C3C#N)cc12, the remaining binding was 7.5% (cell-free assay; competition with immobilised ligand; 1 µM).
Nc1ncnc2occ(-c3ccc(NC(=O)Nc4cc(C(F)(F)F)ccc4F)cc3)c12 gave a remaining signal of 5.3% (cell-free assay; 20 µM).
With Nc1cnc(N2CCc3cc(S(=O)(=O)Nc4c(F)cc(Cl)cc4F)cc(N4CCCC4=O)c32)nc1 the remaining binding was 100% (cell-free assay; competition with immobilised ligand; 1 µM).
CCN1CCN(Cc2ccc(NC(=O)c3ccc(C)c(Oc4ccnc5[nH]ccc45)c3)cc2C(F)(F)F)CC1 has an inhibition of -32.8% (target engagement in cells; inhibitor; chemoproteomics; Huh-7; 1 µM).
